Screening results as filed in PubChem BioAssay.
Diaphorase act: compounds boosting diaphorase resazurin reduction – biochemical, uHTS, resorufin fluorescence, counter-screen for diaphorase-coupled primary assays, primary screen | Diaphorase/resazurin coupled assay, 16 min; stronger effect = higher value; 1 = vehicle wells, 0 = NADH-free wells | activation factor at 20 µM | actives 0.005% (n = 190,000);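 active means diaphorase activity raised at least twofold by the compound at 20 µM; inactive means activation factor below 2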
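Material: purified diaphorase enzyme from Clostridium kluyveri / Medium: HEPES pH 7.4 buffer with MgCl2 and Tween 20 / Schedule: enzyme reaction of 16 min at room temperature / Measured by: resorufin fluorescence, excitation 544 nm, emission 590 nm / Evaluation: rise in resorufin formation, marking diaphorase activation or chemical reduction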
WT yeast gro inh: growth inhibition of WT strain, primary screen, mitochondrial fusion inhibitor project, WT and mutant strains, chemical genetic | actives 2.1% (n = 190,000) | inhibition, % at 10 µM | mitochondrial fusion phenotypic screen; in the data active means inhibition above about 58%; tested in S. cerevisiae
Diaphorase inh: diaphorase inhibitors and chemical oxidizers, primary screen, counter-screen for diaphorase-coupled primary assays, biochemical, uHTS, resorufin fluorescence; inhibition, % at 20 µM; actives 0.69% (n = 190,000); AID 1217, 2008; diaphorase resazurin-to-resorufin fluorescence, NADH, 16 min; bacterial (C. kluyveri) enzyme, not human;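 active means primary screen inhibition at 20 µM above a set limit, cut at about 50% in these data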;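 further: plate controls were DMSO with full reaction for no effect and wells lacking NADH for full effect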
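Test system: diaphorase enzyme from Clostridium kluyveri; amount: diaphorase at 0.14 U/mL in enzyme working solution; detection: fluorescence of resorufin formed from resazurin, Ex 544/Em 590 nm; times: reaction incubation of 16 min at room temperature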
L major viab: Leishmania major promastigote growth inhibition, primary screen | Leishmania major promastigotes, resazurin fluorescence viability | inhibition, % at 10 µM | actives 9% (n = 200,000) | AID 1063, 2008; in the data active means inhibition above about 50%;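 further: promastigotes grown with compound for 44 hours at 28 °C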
ROMK mod: ROMK potassium channel modulators, primary screen, cell-based, thallium flux, MLSMR library. ATP-sensitive inward rectifier potassium channel 1 (Homo sapiens), P48048. Tet-inducible ROMK, thallium flux fluorescence; actives lie on both sides. B-score at 10 µM. actives 2% (n = 130,000). AID 1918, 2009;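 active means signal ratio slope over the read window, or its plate-corrected B-score, at least 3 SD from the plate mean, either direction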;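 further: B-score of the F/F0 ratio slope over 7 to 12 s after thallium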
KCC2 mod: KCC2 cotransporter modulators, thallium flux, primary screen, cell-based, HEK293 KCC2, FluoZin-2 fluorescence, MLSMR; Solute carrier family 12 member 5 (Homo sapiens), Q9H2X9; KCC2 cells, thallium flux FluoZin-2 fluorescence; B-score of Tl+ flux slope (higher = more flux/activation; lower = inhibition) at 10 µM; actives 2.2% (n = 190,000);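 active means thallium flux slope and its plate-corrected score both differing from the plate sample mean at a set confidence after two filtering rounds, in either direction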;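 further: slope of fluorescence scaled to starting intensity during 10 to 20 s after thallium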
Target sequence (Q9H2X9 whole entry, looked up): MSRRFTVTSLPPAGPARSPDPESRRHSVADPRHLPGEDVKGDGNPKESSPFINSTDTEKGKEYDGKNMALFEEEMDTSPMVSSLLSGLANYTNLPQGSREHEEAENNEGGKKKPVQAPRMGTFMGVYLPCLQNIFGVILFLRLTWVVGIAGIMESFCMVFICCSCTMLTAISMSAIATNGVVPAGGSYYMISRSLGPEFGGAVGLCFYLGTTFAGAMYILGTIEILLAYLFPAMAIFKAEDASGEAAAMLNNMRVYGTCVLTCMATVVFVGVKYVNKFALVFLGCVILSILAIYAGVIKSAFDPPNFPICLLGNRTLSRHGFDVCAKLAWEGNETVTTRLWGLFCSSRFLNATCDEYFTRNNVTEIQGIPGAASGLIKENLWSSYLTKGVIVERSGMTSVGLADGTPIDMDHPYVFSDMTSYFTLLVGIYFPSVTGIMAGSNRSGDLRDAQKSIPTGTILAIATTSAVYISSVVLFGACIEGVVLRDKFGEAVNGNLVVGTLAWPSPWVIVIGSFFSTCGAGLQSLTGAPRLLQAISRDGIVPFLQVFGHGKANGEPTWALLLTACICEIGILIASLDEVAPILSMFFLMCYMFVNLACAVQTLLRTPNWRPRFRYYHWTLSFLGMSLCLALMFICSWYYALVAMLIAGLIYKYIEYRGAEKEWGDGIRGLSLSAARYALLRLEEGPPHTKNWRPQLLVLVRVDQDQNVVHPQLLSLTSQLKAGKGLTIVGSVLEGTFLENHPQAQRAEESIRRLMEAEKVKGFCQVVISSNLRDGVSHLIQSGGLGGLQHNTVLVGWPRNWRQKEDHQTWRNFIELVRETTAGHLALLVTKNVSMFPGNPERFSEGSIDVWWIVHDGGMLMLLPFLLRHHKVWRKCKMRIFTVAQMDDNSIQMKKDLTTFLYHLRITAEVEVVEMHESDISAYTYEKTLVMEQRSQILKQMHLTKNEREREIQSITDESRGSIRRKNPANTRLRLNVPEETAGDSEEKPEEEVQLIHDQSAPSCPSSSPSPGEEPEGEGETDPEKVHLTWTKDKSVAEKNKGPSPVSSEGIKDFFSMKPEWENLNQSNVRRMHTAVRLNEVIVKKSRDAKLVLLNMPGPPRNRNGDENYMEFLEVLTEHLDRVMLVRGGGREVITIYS
KCC2 secondary: KCC2 modulators in sodium-free buffer, confirmation, cell-based, HEK293 KCC2, thallium flux, secondary assay. FluoZin2 fluorescence; stronger effect = higher value. normalised thallium flux (F/F0 slope) at 10 µM. shares compounds with KCC2 mod. actives 15% (n = 3,700);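 active means thallium flux slope above the same plate's solvent-only control mean plus 3 SD; inconclusive means the two replicate wells disagree; inactive means no significant difference from solvent-only control wells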
KCC2 bumet counter: thallium flux persisting under bumetanide in KCC2 cells, confirmation, counter-screen for KCC2 modulator project, cell-based, HEK293 KCC2, FluoZin2, secondary assay 3; shares compounds with KCC2 mod; HEK293-KCC2 + bumetanide/ouabain; stronger effect = higher value; actives 49% (n = 3,700); normalized thallium flux at 10 µM;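 active means thallium entry rate above the same plate's blocked-transporter control wells by more than 3 SD; inconclusive means the two repeat wells disagree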;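 further: raw slope of fluorescence over initial fluorescence between 10 and 20 s after thallium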
KCC2 sec2: KCC2 modulators without ouabain present, confirmation, cell-based, HEK293 KCC2, thallium flux, FluoZin2, secondary assay 2; shares compounds with KCC2 mod; thallium flux FluoZin2 fluorescence; actives lie on both sides; F/F0 rise rate, 10–20 s post-thallium; normalized thallium flux at 10 µM; actives 23% (n = 3,700); AID 1715, 2009;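 active means thallium flux slope more than 3 SD above or below the plate's solvent-only control mean, mostly below; inconclusive means the two repeat wells disagreed; inactive means no significant shift from solvent-only controls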;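 further: raw slope with 0.1% DMSO as baseline and bumetanide as block control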
HEK293 Tl flux: thallium flux modulation in parental HEK cells, confirmation, counter-screen for KCC2 modulator project, cell-based, counterscreen 1. thallium flux rate (normalised fluorescence) at 10 µM. shares compounds with KCC2 mod. HEK293 parental cells, thallium flux FluoZin2, ouabain; baseline-ratio fluorescence slope, 10–20 s after thallium. actives 46% (n = 3,700). AID 1716, 2009;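 active means thallium flux rate significantly above the same plate's solvent-only control wells, beyond their mean plus 3 SD; inconclusive means the two replicate wells gave conflicting results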
KCC2 ouabain: KCC2 inhibitors and activators, ouabain retest, confirmation, HEK-KCC2 cells. shares compounds with KCC2 mod. HEK293-KCC2, thallium flux FluoZin2 fluorescence; bidirectional: low = inhibitor, high = activator. raw Tl+ flux slope (below DMSO = inhibition, above = activation) at 10 µM. actives 48% (n = 3,700);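 active means thallium flux slope beyond 3 SD from same-plate DMSO control mean in most replicates, usually higher, sometimes lower; inconclusive means repeat tests gave conflicting results; inactive means no significant difference from controls in most replicates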;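 further: slope of initial-normalized fluorescence between seconds 10 and 20 after thallium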
HEK293 Tl flux2: native HEK Tl+ uptake effects, second counter-screen – HEK cells, counterscreen 2, counter-screen for KCC2 modulator project, confirmation; shares compounds with KCC2 mod; HEK293 parental, thallium flux FluoZin-2 fluorescence slope; thallium flux slope at 10 µM; actives 33% (n = 3,700); AID 1718, 2009;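 active means thallium flux slope above the same plate's solvent-control mean plus 3 SD in both duplicate wells; inconclusive means duplicate wells that disagreed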;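 further: run without ouabain in cells lacking the KCC2 cotransporter; slope of fluorescence scaled to its starting value between 10 and 20 s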
* marks the source's active call; other numbers are inactive results; ? = inconclusive; . = not tested or not shown. Most compounds without a hit are left out; they make up all but 12% or so of the library.

SMILES	Diaphorase act	WT yeast gro inh	Diaphorase inh	L major viab	ROMK mod	KCC2 mod	KCC2 secondary	KCC2 bumet counter	KCC2 sec2	HEK293 Tl flux	KCC2 ouabain	HEK293 Tl flux2
Cc1ccc(S(=O)(=O)N2CCOCC2)cc1NC(=O)COC(=O)CSc1ccc(Br)cc1C	0.8	-8	22	-8	0.57	0.25	.	.	.	.	.	.
C=CCN(c1ccc(OC)cc1)S(=O)(=O)c1ccc(Cl)c(C(=O)OCC(=O)NC2CC2)c1	0.9	-9	12	-2	0.075	-3.8*	0.0093	0.0071	?	0.006	0.014*	0.0097
C=CCN(c1cccc(C(F)(F)F)c1)S(=O)(=O)c1cccc(C(=O)OCC(=O)NCCC)c1	0.8	-2	18	-1	.	-4.2*	?	0.004	0.024*	0.0059*	0.014*	?
CC(=O)Nc1ccc(NC(=O)CSc2ccccn2)cc1	1	-12	-4	22	.	0.34	.	.	.	.	.	.
c1ccc(CSc2nnc(NC3=NCCCCC3)s2)cc1	0.9	22	14	9	-0.58	.	0.0076	0.0052	0.028	0.0072	0.034*	0.01
CC(C)N(C(=O)Cn1cc(SCC(N)=O)c2ccccc21)C(C)C	0.9	-17	8	15	0.22	0.25	.	.	.	.	.	.
O=S(=O)(Nc1ccccc1N1CCCCC1)c1ccc(F)cc1F	0.9	9	8	17	-0.041	19*	0.013*	0.038*	0.031	0.012*	0.028	0.012*
CCOCC(=O)N1CCC(Cc2ccccc2)CC1	0.9	9	7	12	0.79	-0.98	.	.	.	.	.	.
C[C@@H]1CC[C@H]2C(=O)N3[C@@H](CC[C@@H](C)[C@@H]3c3ccc(Br)cc3)C(=O)N2[C@H]1c1ccc(Br)cc1	0.8	46	23	11	0.054	5.3*	0.0069	0.0053	0.028	0.0078	0.018	0.011
COc1ccc(-n2nnnc2SCC(=O)Nc2nnc(C)s2)cc1OC	0.9	4	8	-10	.	-0.55	.	.	.	.	.	.
CCCc1cc(C(=O)Nc2ccc(F)cc2F)no1	1.1	3	-8	-9	.	0.26	.	.	.	.	.	.
O=[N+]([O-])c1ccc(C2CCCC/C2=N/OCc2ccccc2F)c([N+](=O)[O-])c1 (stereo not given)	0.9	26	6	19	.	-1.3	.	.	.	.	.	.
COC(=O)c1cc(C(=O)NCCN2C(=O)S/C(=C\c3cccs3)C2=O)cc([N+](=O)[O-])c1	1	6	3	27	-0.46	-1.4	.	.	.	.	.	.
